The values below come from ChEMBL document CHEMBL1671684, “In vitro resistance profile of the hepatitis C virus NS3/4A protease inhibitor TMC435” (Antimicrob Agents Chemother, 2010).

One may read the Ki as a measure of affinity in units of concentration, obtained from inhibition or displacement. Read a high Ki as lower affinity. One may read the EC50 as the concentration that produces a half-maximal response. Read a low EC50 as an effect from little substance. One may read the IC50 as the concentration that inhibits the measured activity by half. Read a high IC50 as lower potency.

The subject of assay [1] is Hepatitis C virus. The assay can be described thus: Inhibition of Hepatitis C virus subtype 1b NS3/4A protease.
Assay [2] relates to Hepatitis C virus. As to the kind of experiment: Antiviral activity against Hepatitis C virus subtype 1b infected in HuH7 cells after 72 hrs by luciferase reporter gene assay. The settings on record: genotype 1b, Huh-7, 72 h. (A reporter such as luciferase makes a cellular process visible.)
Assay [3] is described as follows: Inhibition of Hepatitis C virus subtype 2a NS3/4A protease.
The subject of assay [4] is Hepatitis C virus. As to the kind of experiment: Antiviral activity against Hepatitis C virus subtype 2a JFH1 infected in HuH7.5 cells assessed as delay in occurrence of the viral-induced CPE at 500 nM after 3 days by luciferase reporter assay. Format: functional, organism-based. The settings on record: Hepacivirus hominis.
Assay [5] has as its system Hepatitis C virus. As to the kind of experiment: Antiviral activity against Hepatitis C virus subtype 2a JFH1 infected in HuH7.5 cells assessed as decline in viral RNA replication at 500 nM after 14 passages by TaqMan RT-PCR. Format: functional, organism-based. As to conditions: Hepacivirus hominis. The essentials: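 Huh7.5 cells electroporated with JFH-1wt RNA (genotype 2a, no reporter) in Cytomix with 2 mM ATP and 5 mM glutathione, then 500,000 cells seeded. From day 3, cells passaged with inhibitor at 500 nM or vehicle. HCV RNA quantified at each passage by TaqMan real-time RT-PCR, normalised to host RPL13A RNA by comparative CT. Day-3 level set as 100%.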
(In qPCR the cycle at which signal appears reflects the starting amount.)

Assay [6] deals with Hepatitis C virus. The assay can be described thus: Antiviral activity against Hepatitis C virus infected in HuH7 cells assessed as cell viability at 25 times EC50 after 2 to 3 weeks by neutral red assay in presence of 1,000 ug/ml G418. Format: functional, organism-based. The settings on record: Hepacivirus hominis; Huh-7. An outline of the steps:
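Huh7-Luc genotype 1b (con1, clone ET) replicon cells, 20,000 per 10-cm dish in DMEM with 1,000 μg/ml G418. Cells got one inhibitor or a two-inhibitor combination, dosed as multiples of each inhibitor's EC50 from a genotype 1b luciferase replicon assay. Held at 37°C, 5% CO2, with medium plus compound refreshed twice weekly. After 2–3 weeks, surviving colonies were stained with neutral red and counted. Three independent experiments.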

Active and inactive are the calls of the source. No cut-off for these calls is given here. Some results are limits rather than exact numbers.

In turn, `COc1ccc2c(O[C@@H]3C[C@H]4C(=O)N[C@]5(C(=O)NS(=O)(=O)C6CC6)C[C@H]5/C=C\CCCCN(C)C(=O)[C@@H]4C3)cc(-c3nc(C(C)C)cs3)nc2c1C` [SIMEPREVIR] had an inhibition constant (Ki) in the assay on Hepatitis C virus [1] of 0.5 nM. For the same compound, in the assay with Hepatitis C virus [2], a half-maximal response (EC50) required 8 nM. This compound registered an IC50 in assay [3] of less than 13 nM. Further, the inhibition entry in the assay on Hepatitis C virus [4] and with Hepatitis C virus [5] was “Active” in each case. For the same compound, the inhibition result with Hepatitis C virus [6] was “inactive”.
